This passage reports inhibition and IC50 results from ChEMBL document CHEMBL1131465, “Design, synthesis, and biological evaluation of conformationally constrained aci-reductone mimics of arachidonic acid” (J Med Chem, 1998).

Molecules are shown by their SMILES.

Experiment [1] is filed under the species Cavia porcellus. The experiment is described as follows: (§1) Inhibition of CCl4 induced lipid peroxidation (LPO) of guinea pig hepatic microsomes at 300 uM concentration. Particulars: Liver. Format: functional. In short, it runs like this: (§2)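 Lipid peroxidation of polyunsaturated fatty acids in guinea pig liver microsomes was induced with CCl₄. Test compounds were used at 300 µM. Malondialdehyde (MDA) formation was quantified spectrophotometrically, and results are reported as percent inhibition.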

The target of experiment [2] is T1, Prostaglandin G/H synthase 1 (Ovis aries) (UniProt P05979).
T1 sequence (whole entry): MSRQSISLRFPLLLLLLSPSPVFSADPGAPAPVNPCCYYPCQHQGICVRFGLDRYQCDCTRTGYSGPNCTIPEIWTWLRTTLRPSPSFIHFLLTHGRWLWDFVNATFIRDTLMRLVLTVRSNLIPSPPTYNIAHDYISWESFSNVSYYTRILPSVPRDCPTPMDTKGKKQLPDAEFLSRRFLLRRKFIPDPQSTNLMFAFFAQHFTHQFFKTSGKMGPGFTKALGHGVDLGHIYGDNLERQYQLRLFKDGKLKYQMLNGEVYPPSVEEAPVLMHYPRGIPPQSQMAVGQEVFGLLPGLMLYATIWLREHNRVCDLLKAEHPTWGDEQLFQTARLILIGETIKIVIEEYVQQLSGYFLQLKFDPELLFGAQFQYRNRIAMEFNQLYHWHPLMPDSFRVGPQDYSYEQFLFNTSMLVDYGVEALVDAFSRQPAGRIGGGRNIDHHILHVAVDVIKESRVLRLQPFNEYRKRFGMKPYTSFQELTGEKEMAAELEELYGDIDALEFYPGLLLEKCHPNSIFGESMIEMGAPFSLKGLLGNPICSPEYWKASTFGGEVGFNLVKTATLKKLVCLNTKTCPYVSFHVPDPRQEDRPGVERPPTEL
In words: Inhibition of Prostaglandin G/H synthase 1 isolated from ram (sheep) seminal vesicle at 300 uM. Format: tissue-based.

For experiment [3], the target named is T2, Polyunsaturated fatty acid 5-lipoxygenase (Rattus norvegicus) (UniProt P12527).
T2 sequence (whole entry): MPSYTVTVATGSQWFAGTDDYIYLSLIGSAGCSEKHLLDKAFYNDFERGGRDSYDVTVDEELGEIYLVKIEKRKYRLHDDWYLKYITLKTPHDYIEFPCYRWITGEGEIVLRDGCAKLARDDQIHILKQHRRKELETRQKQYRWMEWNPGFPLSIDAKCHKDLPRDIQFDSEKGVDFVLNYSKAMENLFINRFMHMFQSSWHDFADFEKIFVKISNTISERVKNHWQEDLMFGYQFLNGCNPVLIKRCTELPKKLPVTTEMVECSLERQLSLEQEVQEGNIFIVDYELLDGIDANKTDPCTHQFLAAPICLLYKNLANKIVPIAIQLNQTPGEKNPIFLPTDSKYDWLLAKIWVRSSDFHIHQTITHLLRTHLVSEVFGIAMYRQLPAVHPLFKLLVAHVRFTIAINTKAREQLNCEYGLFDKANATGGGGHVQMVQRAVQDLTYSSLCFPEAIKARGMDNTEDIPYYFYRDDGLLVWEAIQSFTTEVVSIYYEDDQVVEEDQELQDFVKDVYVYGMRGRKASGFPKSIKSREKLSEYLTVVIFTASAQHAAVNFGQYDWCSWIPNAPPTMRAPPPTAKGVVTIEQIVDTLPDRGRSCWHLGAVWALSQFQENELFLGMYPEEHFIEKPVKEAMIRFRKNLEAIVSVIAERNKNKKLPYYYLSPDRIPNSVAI
The experiment is described as follows: Inhibition of 5-lipoxygenase of rat basophilic leukemia cells at 30 uM. Format: cell-based. To be noted: RBL-1. In outline: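 5-LO source was a crude enzyme preparation from broken rat basophilic leukemia (RBL-1) cells. Compounds were screened at a single concentration of 30 µM, and results are reported as percent inhibition.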

Experiment [4] has as its target T3, Prostaglandin G/H synthase 2 (Ovis aries) (UniProt P79208).
T3 sequence (whole entry): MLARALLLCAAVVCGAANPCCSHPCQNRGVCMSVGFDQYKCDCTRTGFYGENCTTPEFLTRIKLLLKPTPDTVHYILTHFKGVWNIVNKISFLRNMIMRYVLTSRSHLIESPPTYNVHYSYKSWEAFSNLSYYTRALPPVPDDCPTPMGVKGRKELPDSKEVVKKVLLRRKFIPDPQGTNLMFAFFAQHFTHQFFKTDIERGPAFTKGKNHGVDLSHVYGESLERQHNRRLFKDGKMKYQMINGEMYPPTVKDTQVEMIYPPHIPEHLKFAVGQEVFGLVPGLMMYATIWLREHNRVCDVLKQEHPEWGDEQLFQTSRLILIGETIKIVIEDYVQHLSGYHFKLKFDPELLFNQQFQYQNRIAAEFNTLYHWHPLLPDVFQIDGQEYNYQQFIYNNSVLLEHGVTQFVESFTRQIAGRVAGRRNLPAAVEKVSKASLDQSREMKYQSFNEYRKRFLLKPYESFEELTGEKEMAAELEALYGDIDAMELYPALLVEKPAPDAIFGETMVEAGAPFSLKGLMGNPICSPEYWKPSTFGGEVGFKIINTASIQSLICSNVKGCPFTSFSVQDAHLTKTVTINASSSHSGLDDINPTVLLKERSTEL
The experiment is described as follows: Inhibition of Prostaglandin G/H synthase 2 from sheep placenta at 300 uM.

Experiment [5] addresses T4, Polyunsaturated fatty acid 5-lipoxygenase (Rattus norvegicus, UniProt P12527).
T4 sequence (P12527 whole entry): T2 sequence (whole entry)
In words: Inhibitory activity against 5-lipoxygenase obtained from rat basophilic leukemia cells. In short, it runs like this:
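IC50 was determined against 5-LO in a broken RBL-1 cell assay, using a crude enzyme preparation from rat basophilic leukemia cells.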

Experiment [6] is filed under the species Cavia porcellus. Described as §1. Format: functional. To be noted: Liver. In outline:
as §2
The source holds these as a separate data set.

A word on the inhibition: it is the drop in the measured response relative to a control, in per cent. Higher therefore signals strong suppression. `CCCSCc1ccccc1C#CCCC1OC(O)=C(O)C1=O` (stereo unspecified): the inhibition in the experiment listed under Cavia porcellus [1] was 72%; in experiment [2] it was 38%; in experiment [3], 82%; in experiment [4] it was 20%.

Regarding `O=C1C(O)=C(O)OC1CCC#Cc1ccccc1` (stereo unspecified), the inhibition in the experiment listed under Cavia porcellus [1] was found to be 62%; in experiment [2], 5%; in experiment [3], 58%; in experiment [4], 13%.

As to `CCCS(=O)(=O)Cc1ccccc1C#CCCC1OC(O)=C(O)C1=O` (stereo unspecified), the inhibition worked out at 60% in the experiment listed under Cavia porcellus [1], 25% in experiment [2], 30% in experiment [3] and 12% in experiment [4].

As a reminder, the IC50 is the concentration that gives 50% inhibition. Turning to `O=C1C(O)=C(O)OC1CCC#Cc1ccc(Cc2ccc(F)cc2)s1` (stereo unspecified), the inhibition in experiment [3] worked out at 100%. The same molecule showed an IC50 in experiment [5] of 0.16 µM.

For `Cc1c(C)c2c(c(C)c1O)CC[C@@](C)(CCC[C@H](C)CCC[C@H](C)CCCC(C)C)O2` [ALPHA-TOCOPHEROL], the IC50 in the experiment listed under Cavia porcellus [6] came out at 280 µM.

As to `CCC/C=C\Cc1ccccc1/C=C\CCC1OC(O)=C(O)C1=O` (stereo unspecified), the inhibition was 68% in the experiment filed under Cavia porcellus [1], 37% in experiment [2], 99% in experiment [3] and 28% in experiment [4].

With `CC(=O)Oc1ccccc1C(=O)O`, the inhibition is 4% in the experiment listed under Cavia porcellus [1], 76% in experiment [2], 0% in experiment [3] and 0% in experiment [4].

As to `C[C@H](C#Cc1ccc(Cc2ccc(F)cc2)s1)N(O)C(N)=O` [ATRELEUTON], in experiment [5], the midpoint of inhibition, the IC50, lay at 0.023 µM.

Consider `CCCCCSCc1ccccc1C#CCCC1OC(O)=C(O)C1=O` (stereo unspecified), for which the inhibition in the experiment filed under Cavia porcellus [1] was found to be 62%; in experiment [2] it was 67%; in experiment [3], 90%; in experiment [4], 45%.

On to `CCCCS(=O)(=O)Nc1ccccc1C#CCCC1OC(O)=C(O)C1=O` (stereo unspecified), for which the inhibition was found to be 75% in the experiment filed under Cavia porcellus [1], 8% in experiment [2], 81% in experiment [3] and 23% in experiment [4].

Consider `Cc1ccccc1C#CCCC1OC(O)=C(O)C1=O` (stereo unspecified), for which the inhibition was 59% in the experiment listed under Cavia porcellus [1], 8% in experiment [2], 43% in experiment [3] and 18% in experiment [4].

Consider `CCC/C=C\Cc1ccccc1C#CCCC1OC(O)=C(O)C1=O` (stereo unspecified), for which the inhibition in the experiment filed under Cavia porcellus [1] amounted to 72%; in experiment [2], 55%; in experiment [3], 81%; in experiment [4], 28%. This molecule displayed an IC50 in experiment [5] of 0.4 µM.

As to `O=C1C(O)=C(O)OC1CCC#Cc1ccccc1CSc1ccccc1` (stereo unspecified), the inhibition worked out at 61% in the experiment filed under Cavia porcellus [1], 25% in experiment [2], 100% in experiment [3] and 15% in experiment [4]. In experiment [5], this molecule gave an IC50 of 0.3 µM.
